Test results as given in ChEMBL document CHEMBL4152234, “Aminobenzothiazole derivatives stabilize the thermolabile p53 cancer mutant Y220C and show anticancer activity in p53-Y220C cell lines” (Eur J Med Chem, 2018).

How the values were obtained:
Type in all cases: cell-based
[1] = system: Cellular tumor antigen p53 (Homo sapiens), P04637 [Y220C]; assay: Activation of p53 Y220C mutant in human NUGC3 cells assessed as change in MCL1 mRNA level at 60 uM after 18 hrs by RT-PCR method relative to control
Summary of the method: (§1)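 p53 signalling qPCR array covering 84 p53 pathway genes. Cells were exposed for 18 h, and compound and control wells both held 0.5% DMSO. Total RNA was extracted and purified. Fold-changes were calculated by the ΔΔCt method against the untreated sample, with β2-microglobulin (B2M) as the housekeeping gene. Each cell line was run in two independent biological replicates.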

[2] = target: T1, Cellular tumor antigen p53 (Homo sapiens, UniProt P04637); assay: Activation of p53 in human NUGC4 cells assessed as change in RELA mRNA level at 60 uM after 18 hrs by RT-PCR method relative to control; conditions: read-out: FC
[3] = target: T1, Cellular tumor antigen p53; assay: Activation of p53 in human NUGC4 cells assessed as change in TP53 mRNA level at 60 uM after 18 hrs by RT-PCR method relative to control; conditions: read-out: FC
[4] = system: Cellular tumor antigen p53 (Homo sapiens), P04637 [Y220C]; assay: Activation of p53 Y220C mutant in human NUGC3 cells assessed as change in MDM2 mRNA level at 60 uM after 18 hrs by RT-PCR method relative to control; summary of the method: as §1
[5] = system: Cellular tumor antigen p53 (Homo sapiens), P04637 [Y220C]; assay: Activation of p53 Y220C mutant in human NUGC3 cells assessed as change in CDC25A mRNA level at 60 uM after 18 hrs by RT-PCR method relative to control
Summary of the method: (§2)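 p53 signalling qPCR array covering 84 genes. Cells were exposed for 18 h, with 0.5% DMSO in both compound and control samples. Total RNA was extracted and purified. Fold-changes were calculated by ΔΔCt using β2-microglobulin (B2M) as the housekeeping gene. Two independent biological replicates were run per cell line.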

[6] = target: T1, Cellular tumor antigen p53; assay: Activation of p53 in human NUGC4 cells assessed as change in TP63 mRNA level at 60 uM after 18 hrs by RT-PCR method relative to control; conditions: read-out: FC
[7] = target: T1, Cellular tumor antigen p53; assay: Activation of p53 in human NUGC4 cells assessed as change in CCNB1 mRNA level at 60 uM after 18 hrs by RT-PCR method relative to control; conditions: read-out: FC
Summary of the method: (§3)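 p53 signaling qPCR array of 84 p53-pathway genes. Cells were treated in 6-well plates for 18 h with 0.5% DMSO in compound and control samples. Total RNA was extracted and fold-changes were obtained by the ΔΔCt method against untreated control, with β2-microglobulin (B2M) as housekeeping gene. Two independent biological replicates per cell line.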

[8] = system: Cellular tumor antigen p53 (Homo sapiens), P04637 [Y220C]; assay: Activation of p53 Y220C mutant in human NUGC3 cells assessed as change in KAT2B mRNA level at 60 uM after 18 hrs by RT-PCR method relative to control; summary of the method: as §1
[9] = target: T1, Cellular tumor antigen p53; assay: Activation of p53 in human NUGC4 cells assessed as change in FADD mRNA level at 60 uM after 18 hrs by RT-PCR method relative to control; conditions: read-out: FC; summary of the method: as §3
[10] = system: Cellular tumor antigen p53 (Homo sapiens), P04637 [Y220C]; assay: Activation of p53 Y220C mutant in human NUGC3 cells assessed as change in SIRT1 mRNA level at 60 uM after 18 hrs by RT-PCR method relative to control; summary of the method: as §1
[11] = system: Cellular tumor antigen p53 (Homo sapiens), P04637 [Y220C]; assay: Activation of p53 Y220C mutant in human NUGC3 cells assessed as change in PCNA mRNA level at 60 uM after 18 hrs by RT-PCR method relative to control; summary of the method: as §1
[12] = system: Cellular tumor antigen p53 (Homo sapiens), P04637 [Y220C]; assay: Activation of p53 Y220C mutant in human NUGC3 cells assessed as change in GADD45A mRNA level at 60 uM after 18 hrs by RT-PCR method relative to control; summary of the method: as §2
[13] = system: Cellular tumor antigen p53 (Homo sapiens), P04637 [Y220C]; assay: Activation of p53 Y220C mutant in human NUGC3 cells assessed as change in WT1 mRNA level at 60 uM after 18 hrs by RT-PCR method relative to control; summary of the method: as §1
[14] = system: Cellular tumor antigen p53 (Homo sapiens), P04637 [Y220C]; assay: Activation of p53 Y220C mutant in human NUGC3 cells assessed as change in XRCC5 mRNA level at 60 uM after 18 hrs by RT-PCR method relative to control; summary of the method: as §1
[15] = target: T1, Cellular tumor antigen p53; assay: Activation of p53 in human NUGC4 cells assessed as change in ADGRB1 mRNA level at 60 uM after 18 hrs by RT-PCR method relative to control; conditions: read-out: FC; summary of the method: as §1
[16] = target: T1, Cellular tumor antigen p53; assay: Activation of p53 in human NUGC4 cells assessed as change in SESN2 mRNA level at 60 uM after 18 hrs by RT-PCR method relative to control; conditions: read-out: FC
[17] = target: T1, Cellular tumor antigen p53; assay: Activation of p53 in human NUGC4 cells assessed as change in CHEK1 mRNA level at 60 uM after 18 hrs by RT-PCR method relative to control; conditions: read-out: FC; summary of the method: as §3
[18] = target: T1, Cellular tumor antigen p53; assay: Activation of p53 in human NUGC4 cells assessed as change in CDC25C mRNA level at 60 uM after 18 hrs by RT-PCR method relative to control; conditions: read-out: FC; summary of the method: as §3
[19] = target: T1, Cellular tumor antigen p53; assay: Activation of p53 in human NUGC4 cells assessed as change in SIRT1 mRNA level at 60 uM after 18 hrs by RT-PCR method relative to control; conditions: read-out: FC
[20] = system: Cellular tumor antigen p53 (Homo sapiens), P04637 [Y220C]; assay: Activation of p53 Y220C mutant in human NUGC3 cells assessed as change in E2F3 mRNA level at 60 uM after 18 hrs by RT-PCR method relative to control; summary of the method: as §2
[21] = target: T1, Cellular tumor antigen p53; assay: Activation of p53 in human NUGC4 cells assessed as change in PTEN mRNA level at 60 uM after 18 hrs by RT-PCR method relative to control; conditions: read-out: FC
[22] = system: Cellular tumor antigen p53 (Homo sapiens), P04637 [Y220C]; assay: Activation of p53 Y220C mutant in human NUGC3 cells assessed as change in PPM1D mRNA level at 60 uM after 18 hrs by RT-PCR method relative to control; summary of the method: as §1
[23] = system: Cellular tumor antigen p53 (Homo sapiens), P04637 [Y220C]; assay: Activation of p53 Y220C mutant in human NUGC3 cells assessed as change in TSC1 mRNA level at 60 uM after 18 hrs by RT-PCR method relative to control; summary of the method: as §1
[24] = system: Cellular tumor antigen p53 (Homo sapiens), P04637 [Y220C]; assay: Activation of p53 Y220C mutant in human NUGC3 cells assessed as change in BRCA2 mRNA level at 60 uM after 18 hrs by RT-PCR method relative to control; summary of the method: as §2
[25] = target: T1, Cellular tumor antigen p53; assay: Activation of p53 in human NUGC4 cells assessed as change in RPRM mRNA level at 60 uM after 18 hrs by RT-PCR method relative to control; conditions: read-out: FC
[26] = target: T1, Cellular tumor antigen p53; assay: Activation of p53 in human NUGC4 cells assessed as change in FAS mRNA level at 60 uM after 18 hrs by RT-PCR method relative to control; conditions: read-out: FC; summary of the method: as §3
[27] = target: T1, Cellular tumor antigen p53; assay: Activation of p53 in human NUGC4 cells assessed as change in MLH1 mRNA level at 60 uM after 18 hrs by RT-PCR method relative to control; conditions: read-out: FC; summary of the method: as §3
[28] = target: T1, Cellular tumor antigen p53; assay: Activation of p53 in human NUGC4 cells assessed as change in HDAC1 mRNA level at 60 uM after 18 hrs by RT-PCR method relative to control; conditions: read-out: FC; summary of the method: as §3
[29] = target: T1, Cellular tumor antigen p53; assay: Activation of p53 in human NUGC4 cells assessed as change in BRCA2 mRNA level at 60 uM after 18 hrs by RT-PCR method relative to control; conditions: read-out: FC; summary of the method: as §3

Q: Which fold change (FC) [1] does the source give for CCNC(=O)c1c(O)c(I)c(-n2cccc2)c2sc(N(CC)CC)nc12 here?
A: 1.7

Q: What about the fold induction at 60 µM [2] of the same molecule?
A: 0.8

Q: What about the fold induction at 60 µM [3] of the same molecule?
A: 0.8

Q: What about the fold change (FC) [4] of the same molecule?
A: 1

Q: What about the fold change (FC) [5] of the same molecule?
A: 0.6

Q: And the fold induction at 60 µM [6]?
A: 0.5

Q: And the fold induction at 60 µM [7]?
A: 0.7

Q: And the fold change (FC) [8]?
A: 0.8

Q: And the fold induction at 60 µM [9]?
A: 0.9

Q: And the fold change (FC) [10]?
A: 1.7

Q: And the fold change (FC) [11]?
A: 0.8

Q: And the fold change (FC) [12]?
A: 2.2

Q: What about the fold change (FC) [13] of the same molecule?
A: 1.5

Q: And the fold change (FC) [14]?
A: 1.4

Q: And the fold induction at 60 µM [15]?
A: 2.9

Q: What about the fold induction at 60 µM [16] of the same molecule?
A: 1.3

Q: What about the fold induction at 60 µM [17] of the same molecule?
A: 0.7

Q: And the fold induction at 60 µM [18]?
A: 0.9

Q: What about the fold induction at 60 µM [19] of the same molecule?
A: 0.9

Q: And the fold change (FC) [20]?
A: 1.3

Q: What about the fold induction at 60 µM [21] of the same molecule?
A: 1

Q: And the fold change (FC) [22]?
A: 0.9

Q: And the fold change (FC) [23]?
A: 1.3

Q: What about the fold change (FC) [24] of the same molecule?
A: 0.9

Q: What about the fold induction at 60 µM [25] of the same molecule?
A: 7.9

Q: And the fold induction at 60 µM [26]?
A: 1

Q: What about the fold induction at 60 µM [27] of the same molecule?
A: 1

Q: And the fold induction at 60 µM [28]?
A: 0.8

Q: What about the fold induction at 60 µM [29] of the same molecule?
A: 0.6
